Laboratory results: ChEMBL document CHEMBL5678810
The source made the active and inactive calls. The rule behind the calls is not given here.

Legend:
[1] = tested on: Leucine-rich repeat serine/threonine-protein kinase 2 (Homo sapiens), Q5S007 [A2016T]; experiment: Inhibition of drug-resistant GFP-tagged LRRK2 A2016T mutant phosphorylation at Ser910 residue (unknown origin) transfected in HEK293 cells upto 3 uM incubated for 90 mins by immunoblot analysis; type: cell-based
How it was run: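 HEK293 cells stably expressing GFP-LRRK2 variants, grown in DMEM with 10% FBS, 2 mM glutamine and penicillin/streptomycin. Compound added from DMSO stock (final DMSO ≤1%) at increasing concentrations for 90 min, DMSO control. Cells were PBS-washed and lysed in Triton X-100 lysis buffer. Lysates were run on 8% SDS-PAGE and immunoblotted with rabbit monoclonals against pSer910, pSer935 and total LRRK2.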

[2] = target: Calcium/calmodulin-dependent protein kinase type 1D (Homo sapiens) (UniProt Q8IU85); experiment: Inhibition of T7 bacteriophage fused human CAMK1D at 10 uM by KINOMEscan analysis relative to control
[3] = target: MAP kinase-activated protein kinase 2 (Homo sapiens) (UniProt P49137); experiment: Inhibition of T7 bacteriophage fused human MAPKAPK2 at 10 uM by KINOMEscan analysis relative to control
[4] = target: Tyrosine-protein kinase Lyn (Homo sapiens) (UniProt P07948); experiment: Inhibition of T7 bacteriophage fused human LYN at 10 uM by KINOMEscan analysis relative to control
[5] = target: Serine/threonine-protein kinase BRSK2 (Homo sapiens) (UniProt Q8IWQ3); experiment: Inhibition of T7 bacteriophage fused human BRSK2 at 10 uM by KINOMEscan analysis relative to control
[6] = target: Serine/threonine-protein kinase STK11 (Homo sapiens) (UniProt Q15831); experiment: Inhibition of T7 bacteriophage fused human LKB1 at 10 uM by KINOMEscan analysis relative to control; values are per cent of control
[7] = target: Homeodomain-interacting protein kinase 3 (Homo sapiens) (UniProt Q9H422); experiment: Inhibition of T7 bacteriophage fused human HIPK3 at 10 uM by KINOMEscan analysis relative to control; values are per cent of control
[8] = target: Eukaryotic translation initiation factor 2-alpha kinase 1 (Homo sapiens) (UniProt Q9BQI3); experiment: Inhibition of T7 bacteriophage fused human EIF2AK1 at 10 uM by KINOMEscan analysis relative to control
[9] = target: Activin receptor type-2A (Homo sapiens) (UniProt P27037); experiment: Inhibition of T7 bacteriophage fused human ACVR2A at 10 uM by KINOMEscan analysis relative to control
[10] = target: Receptor tyrosine-protein kinase erbB-4 (Homo sapiens) (UniProt Q15303); experiment: Inhibition of T7 bacteriophage fused human ERBB4 at 10 uM by KINOMEscan analysis relative to control
[11] = target: Serine/threonine-protein kinase N2 (Homo sapiens) (UniProt Q16513); experiment: Inhibition of T7 bacteriophage fused human PKN2 at 10 uM by KINOMEscan analysis relative to control
[12] = tested on: Epidermal growth factor receptor (Homo sapiens), P00533 [L858R,T790M]; experiment: Inhibition of T7 bacteriophage fused human EGFR L858R/T790M mutant at 10 uM by KINOMEscan analysis relative to control
[13] = tested on: Phosphatidylinositol 4,5-bisphosphate 3-kinase catalytic subunit alpha isoform (Homo sapiens), P42336 [H1047L]; experiment: Inhibition of T7 bacteriophage fused human PIK3CA H1047L mutant at 10 uM by KINOMEscan analysis relative to control
[14] = target: Tyrosine-protein kinase Fer (Homo sapiens) (UniProt P16591); experiment: Inhibition of T7 bacteriophage fused human FER at 10 uM by KINOMEscan analysis relative to control; values are per cent of control
[15] = target: Serine/threonine-protein kinase PRP4 homolog (Homo sapiens) (UniProt Q13523); experiment: Inhibition of T7 bacteriophage fused human PRP4 at 10 uM by KINOMEscan analysis relative to control
[16] = target: Cyclin-dependent kinase 2 (Homo sapiens) (UniProt P24941); experiment: Inhibition of T7 bacteriophage fused human CDK2 at 10 uM by KINOMEscan analysis relative to control
[17] = target: Interferon-induced, double-stranded RNA-activated protein kinase (Homo sapiens) (UniProt P19525); experiment: Inhibition of T7 bacteriophage fused human PRKR at 10 uM by KINOMEscan analysis relative to control
[18] = target: Serine/threonine-protein kinase MRCK beta (Homo sapiens) (UniProt Q9Y5S2); experiment: Inhibition of T7 bacteriophage fused human MRCKB at 10 uM by KINOMEscan analysis relative to control
[19] = target: Serine/threonine-protein kinase RIO3 (Homo sapiens) (UniProt O14730); experiment: Inhibition of T7 bacteriophage fused human RIOK3 at 10 uM by KINOMEscan analysis relative to control
[20] = target: Glycogen synthase kinase-3 beta (Homo sapiens) (UniProt P49841); experiment: Inhibition of T7 bacteriophage fused human GSK3B at 10 uM by KINOMEscan analysis relative to control; values are per cent of control
[21] = target: Calcium/calmodulin-dependent protein kinase type II subunit delta (Homo sapiens) (UniProt Q13557); experiment: Inhibition of T7 bacteriophage fused human CAMK2D at 10 uM by KINOMEscan analysis relative to control
[22] = target: Cyclin-dependent kinase-like 1 (Homo sapiens) (UniProt Q00532); experiment: Inhibition of T7 bacteriophage fused human CDKL1 at 10 uM by KINOMEscan analysis relative to control
[23] = tested on: Tyrosine-protein kinase ABL1 (Homo sapiens), P00519 [H396P]; experiment: Inhibition of T7 bacteriophage fused human phosphorylated ABL1 H396P mutant at 10 uM by KINOMEscan analysis relative to control
[24] = target: Megakaryocyte-associated tyrosine-protein kinase (Homo sapiens) (UniProt P42679); experiment: Inhibition of T7 bacteriophage fused human CTK at 10 uM by KINOMEscan analysis relative to control
[25] = target: RAC-alpha serine/threonine-protein kinase (Homo sapiens) (UniProt P31749); experiment: Inhibition of T7 bacteriophage fused human AKT1 at 10 uM by KINOMEscan analysis relative to control
[26] = target: Serine/threonine-protein kinase PAK 2 (Homo sapiens) (UniProt Q13177); experiment: Inhibition of T7 bacteriophage fused human PAK2 at 10 uM by KINOMEscan analysis relative to control
[27] = target: Tyrosine-protein kinase FRK (Homo sapiens) (UniProt P42685); experiment: Inhibition of T7 bacteriophage fused human FRK at 10 uM by KINOMEscan analysis relative to control; values are per cent of control
[28] = target: RAC-beta serine/threonine-protein kinase (Homo sapiens) (UniProt P31751); experiment: Inhibition of T7 bacteriophage fused human AKT2 at 10 uM by KINOMEscan analysis relative to control
[29] = target: Serine/threonine-protein kinase 36 (Homo sapiens) (UniProt Q9NRP7); experiment: Inhibition of T7 bacteriophage fused human STK36 at 10 uM by KINOMEscan analysis relative to control

Sequence of Tyrosine-protein kinase Fer (Homo sapiens) (P16591 whole entry, looked up, the tested form may be a part): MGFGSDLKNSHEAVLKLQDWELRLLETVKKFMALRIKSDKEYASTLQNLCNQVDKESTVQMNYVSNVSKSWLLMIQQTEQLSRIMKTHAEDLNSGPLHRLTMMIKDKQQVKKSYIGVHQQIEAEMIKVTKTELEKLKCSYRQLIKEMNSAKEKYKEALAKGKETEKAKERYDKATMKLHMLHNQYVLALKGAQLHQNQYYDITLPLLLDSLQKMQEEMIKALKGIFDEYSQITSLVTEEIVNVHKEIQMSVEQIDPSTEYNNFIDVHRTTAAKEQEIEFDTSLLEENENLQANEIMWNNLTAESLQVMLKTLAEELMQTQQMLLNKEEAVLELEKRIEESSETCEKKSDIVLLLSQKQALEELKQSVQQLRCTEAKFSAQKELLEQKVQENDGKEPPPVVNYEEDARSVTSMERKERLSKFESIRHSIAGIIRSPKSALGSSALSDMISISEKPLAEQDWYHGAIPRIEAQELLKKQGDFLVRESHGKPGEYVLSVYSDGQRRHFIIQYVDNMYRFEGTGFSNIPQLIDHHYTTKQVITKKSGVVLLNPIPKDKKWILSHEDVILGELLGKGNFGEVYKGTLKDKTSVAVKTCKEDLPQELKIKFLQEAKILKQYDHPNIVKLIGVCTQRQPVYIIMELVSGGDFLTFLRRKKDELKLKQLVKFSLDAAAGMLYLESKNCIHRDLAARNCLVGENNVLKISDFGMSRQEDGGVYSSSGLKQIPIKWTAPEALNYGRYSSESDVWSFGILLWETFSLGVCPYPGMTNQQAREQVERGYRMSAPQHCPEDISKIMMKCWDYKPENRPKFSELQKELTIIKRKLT
Sequence of RAC-beta serine/threonine-protein kinase (Homo sapiens) (P31751 whole entry, the tested form may be a part): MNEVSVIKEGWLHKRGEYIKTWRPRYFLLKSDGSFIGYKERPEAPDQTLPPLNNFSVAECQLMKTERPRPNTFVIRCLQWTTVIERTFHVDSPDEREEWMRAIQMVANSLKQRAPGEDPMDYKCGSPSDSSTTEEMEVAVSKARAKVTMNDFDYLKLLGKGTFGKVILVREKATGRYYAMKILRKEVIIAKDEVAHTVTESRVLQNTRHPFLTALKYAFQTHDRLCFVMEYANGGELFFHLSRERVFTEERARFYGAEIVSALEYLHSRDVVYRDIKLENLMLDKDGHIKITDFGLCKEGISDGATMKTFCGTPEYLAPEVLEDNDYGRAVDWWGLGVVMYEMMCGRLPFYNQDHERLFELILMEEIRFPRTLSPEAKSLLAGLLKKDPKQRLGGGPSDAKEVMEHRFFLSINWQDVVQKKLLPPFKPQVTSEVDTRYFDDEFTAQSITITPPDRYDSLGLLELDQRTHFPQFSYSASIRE
Sequence of Calcium/calmodulin-dependent protein kinase type 1D (Homo sapiens) (Q8IU85 whole entry, looked up, the tested form may be a part): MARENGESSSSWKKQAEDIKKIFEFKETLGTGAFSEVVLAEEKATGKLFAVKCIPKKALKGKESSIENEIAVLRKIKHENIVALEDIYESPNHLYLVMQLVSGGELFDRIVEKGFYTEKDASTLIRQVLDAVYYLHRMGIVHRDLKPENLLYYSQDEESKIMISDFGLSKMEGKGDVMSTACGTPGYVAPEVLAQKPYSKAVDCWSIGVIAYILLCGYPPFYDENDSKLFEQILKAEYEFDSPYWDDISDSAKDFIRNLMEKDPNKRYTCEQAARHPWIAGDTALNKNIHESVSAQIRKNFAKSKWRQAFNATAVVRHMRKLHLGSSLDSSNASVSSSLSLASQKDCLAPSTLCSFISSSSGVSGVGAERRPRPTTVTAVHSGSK
Sequence of Receptor tyrosine-protein kinase erbB-4 (Homo sapiens) (Q15303 whole entry, the tested form may be a part): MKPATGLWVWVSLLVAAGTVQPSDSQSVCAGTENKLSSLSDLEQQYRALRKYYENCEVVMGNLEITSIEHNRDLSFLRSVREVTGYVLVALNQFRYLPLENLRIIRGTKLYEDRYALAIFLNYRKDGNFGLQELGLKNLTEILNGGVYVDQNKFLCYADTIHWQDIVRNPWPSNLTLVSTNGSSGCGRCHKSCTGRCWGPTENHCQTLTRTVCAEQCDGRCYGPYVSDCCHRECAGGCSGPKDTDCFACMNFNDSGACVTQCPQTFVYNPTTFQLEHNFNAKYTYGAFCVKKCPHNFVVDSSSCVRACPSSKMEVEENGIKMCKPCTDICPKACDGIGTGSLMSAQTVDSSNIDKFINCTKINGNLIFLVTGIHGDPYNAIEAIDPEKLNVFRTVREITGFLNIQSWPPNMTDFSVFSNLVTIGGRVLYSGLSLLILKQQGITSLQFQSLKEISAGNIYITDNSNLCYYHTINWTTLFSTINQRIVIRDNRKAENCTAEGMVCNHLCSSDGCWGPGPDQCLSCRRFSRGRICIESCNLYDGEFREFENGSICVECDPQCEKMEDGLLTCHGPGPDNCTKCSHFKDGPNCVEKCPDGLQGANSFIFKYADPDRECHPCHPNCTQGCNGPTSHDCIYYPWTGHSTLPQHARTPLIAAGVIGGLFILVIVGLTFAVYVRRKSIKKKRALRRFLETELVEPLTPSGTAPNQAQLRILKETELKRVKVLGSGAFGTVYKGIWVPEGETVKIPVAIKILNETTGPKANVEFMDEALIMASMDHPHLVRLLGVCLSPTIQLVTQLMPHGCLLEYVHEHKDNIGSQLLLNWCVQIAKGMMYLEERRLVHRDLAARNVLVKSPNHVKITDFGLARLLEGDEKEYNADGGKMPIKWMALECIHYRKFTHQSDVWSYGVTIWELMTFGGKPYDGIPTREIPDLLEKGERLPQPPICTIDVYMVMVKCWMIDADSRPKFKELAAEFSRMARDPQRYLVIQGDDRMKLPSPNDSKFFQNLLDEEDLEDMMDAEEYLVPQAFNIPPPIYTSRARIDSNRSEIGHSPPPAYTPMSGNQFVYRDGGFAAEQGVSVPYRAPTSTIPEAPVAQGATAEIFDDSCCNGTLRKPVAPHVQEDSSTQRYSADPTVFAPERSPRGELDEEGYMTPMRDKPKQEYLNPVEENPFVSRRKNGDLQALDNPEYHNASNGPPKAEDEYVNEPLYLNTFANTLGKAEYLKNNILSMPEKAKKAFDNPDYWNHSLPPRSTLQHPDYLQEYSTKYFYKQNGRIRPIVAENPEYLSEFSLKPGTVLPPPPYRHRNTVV
Sequence of Serine/threonine-protein kinase STK11 (Homo sapiens) (Q15831 whole entry, the tested form may be a part): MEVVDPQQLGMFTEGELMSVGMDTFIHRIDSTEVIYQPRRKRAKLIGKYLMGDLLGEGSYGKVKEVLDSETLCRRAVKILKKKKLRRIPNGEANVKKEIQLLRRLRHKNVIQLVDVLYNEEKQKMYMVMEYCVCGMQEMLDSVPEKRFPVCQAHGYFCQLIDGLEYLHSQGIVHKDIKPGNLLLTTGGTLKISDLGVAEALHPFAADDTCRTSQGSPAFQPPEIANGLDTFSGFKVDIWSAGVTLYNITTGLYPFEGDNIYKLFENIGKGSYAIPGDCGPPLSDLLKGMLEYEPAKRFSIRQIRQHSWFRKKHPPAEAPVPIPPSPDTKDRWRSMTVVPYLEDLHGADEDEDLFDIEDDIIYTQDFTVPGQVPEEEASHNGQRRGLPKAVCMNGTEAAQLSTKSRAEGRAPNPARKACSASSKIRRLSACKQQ
Sequence of Serine/threonine-protein kinase PRP4 homolog (Homo sapiens) (Q13523 whole entry, the tested form may be a part): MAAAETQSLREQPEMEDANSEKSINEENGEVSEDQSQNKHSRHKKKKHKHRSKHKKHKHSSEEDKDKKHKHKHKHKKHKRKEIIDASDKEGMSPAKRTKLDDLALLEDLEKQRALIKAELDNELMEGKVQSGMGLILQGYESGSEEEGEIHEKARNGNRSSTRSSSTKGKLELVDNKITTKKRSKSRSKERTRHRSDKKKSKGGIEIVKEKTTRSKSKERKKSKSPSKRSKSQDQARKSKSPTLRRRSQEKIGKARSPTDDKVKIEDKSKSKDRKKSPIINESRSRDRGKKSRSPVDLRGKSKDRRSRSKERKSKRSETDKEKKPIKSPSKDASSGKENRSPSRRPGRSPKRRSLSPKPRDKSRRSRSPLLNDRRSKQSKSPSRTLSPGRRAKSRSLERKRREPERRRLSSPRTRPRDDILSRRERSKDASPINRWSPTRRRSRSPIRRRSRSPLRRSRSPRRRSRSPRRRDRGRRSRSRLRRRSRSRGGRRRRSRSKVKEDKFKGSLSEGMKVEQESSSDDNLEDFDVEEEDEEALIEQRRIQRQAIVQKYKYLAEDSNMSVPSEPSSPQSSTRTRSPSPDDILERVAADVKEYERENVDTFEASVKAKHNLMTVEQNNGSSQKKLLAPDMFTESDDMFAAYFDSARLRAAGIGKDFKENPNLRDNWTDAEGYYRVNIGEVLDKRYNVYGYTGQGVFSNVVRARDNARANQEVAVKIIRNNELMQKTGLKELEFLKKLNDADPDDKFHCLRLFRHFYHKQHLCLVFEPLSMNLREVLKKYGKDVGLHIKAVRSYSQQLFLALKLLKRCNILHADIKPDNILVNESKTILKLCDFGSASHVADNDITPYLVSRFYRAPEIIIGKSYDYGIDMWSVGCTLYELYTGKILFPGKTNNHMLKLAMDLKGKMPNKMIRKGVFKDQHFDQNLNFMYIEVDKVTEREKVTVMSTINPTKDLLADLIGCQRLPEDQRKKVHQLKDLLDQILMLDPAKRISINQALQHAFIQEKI
Sequence of Serine/threonine-protein kinase PAK 2 (Homo sapiens) (Q13177 whole entry, the tested form may be a part): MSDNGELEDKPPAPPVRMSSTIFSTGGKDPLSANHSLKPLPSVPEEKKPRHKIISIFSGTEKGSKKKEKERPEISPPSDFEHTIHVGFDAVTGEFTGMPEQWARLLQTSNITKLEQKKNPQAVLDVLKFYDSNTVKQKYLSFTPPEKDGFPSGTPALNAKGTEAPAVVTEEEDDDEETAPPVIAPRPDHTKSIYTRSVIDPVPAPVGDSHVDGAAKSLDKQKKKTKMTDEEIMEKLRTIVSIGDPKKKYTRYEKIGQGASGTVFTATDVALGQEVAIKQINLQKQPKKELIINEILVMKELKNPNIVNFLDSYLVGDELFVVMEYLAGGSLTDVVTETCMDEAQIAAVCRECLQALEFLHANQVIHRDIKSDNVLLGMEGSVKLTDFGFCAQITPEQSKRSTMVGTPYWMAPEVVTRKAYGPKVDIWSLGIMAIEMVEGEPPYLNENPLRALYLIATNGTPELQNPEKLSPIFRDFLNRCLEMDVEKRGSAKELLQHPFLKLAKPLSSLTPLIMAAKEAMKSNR

`CCOc1cc(C(=O)N2CCC(N3CCN(C)CC3)CC2)ccc1Nc1ncc2c(n1)N(C1CCCC1)c1ccccc1C(=O)N2C` was tested, and the inhibition [1] was “inactive”.

Work on `COc1cc(N2CCC(N3CCN(C)CC3)CC2)ccc1Nc1ncc2c(n1)N(C)c1ccccc1C(=O)N2C` yielded an inhibition [2] of 69%, an inhibition [3] of 100% and an inhibition [4] of 100%. It also gave an inhibition [5] of 64%, a residual activity [6] of 96% and a residual activity [7] of 89%. It also gave an inhibition [8] of 100%, an inhibition [9] of 100% and an inhibition [10] of 100%. For the same compound, the inhibition [11] was 95%, the inhibition [12] was 84% and the inhibition [13] was 20%. The residual activity [14] was 51%, the inhibition [15] was 93% and the inhibition [16] was 100%. The inhibition [17] was 84%, the inhibition [18] was 100% and the inhibition [19] was 85%. The residual activity [20] was 88%, the inhibition [21] was 28% and the inhibition [22] was 78%. The inhibition [23] was 100%, the inhibition [24] was 100% and the inhibition [25] was 79%. It also gave an inhibition [26] of 65%, a residual activity [27] of 34% and an inhibition [28] of 100%. The inhibition [29] was 97%.
